# According to PMC3190987 (The Journal of Biological Chemistry, 2011):
# Where two headings read alike, the source gives them in different places.
# T1: c-Jun (Homo sapiens, UniProt P05412, S292Y)
# T1 sequence (P05412 with tags, fused parts or gaps S292Y): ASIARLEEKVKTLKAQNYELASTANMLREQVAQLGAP
# Assays:
# [1] = biological target: T1, c-Jun; details: heterodimer with c-Jun; cited from earlier work
# [2] = tested on: c-Jun-DHFR2; test: Growth competition under PCA conditions; type: cell-based, Escherichia coli; details: M9 minimal media with trimethoprim and IPTG; A600 hourly, in duplicate
# How it was run: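 Split murine DHFR complementation in E. coli: library peptide fused to DHFR fragment 1, c-Jun to fragment 2, both lac-driven. Strains came from single colonies on PCA plates with sequence-verified plasmids. Growth rates were monitored under selection in M9 minimal medium with ampicillin, chloramphenicol, kanamycin, trimethoprim and IPTG (1 mM induction).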
# [3] = biological target: T1, c-Jun; test: CD spectra of heterodimeric complexes with c-Jun; details: for θ222/θ208 (20 °C) / Fraction helical (fH): heterodimer with c-Jun; for θ222/θ208 (20 °C): CD, 150 μM total peptide, pH 7, 20 °C; for Fraction helical (fH): from θ222, 20 °C
# How it was run: (§1)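 CD spectra of homodimeric or c-Jun heterodimeric samples, 150 μM total peptide, 10 mM potassium phosphate, 100 mM KF, pH 7, 1-mm cell. Scans 300–190 nm at 20 °C (pre- and post-melt) and at −8 °C. Converted to molar residue ellipticity, giving θ222/θ208. Fraction helicity taken from θ222 with k = 2.4 and T = 293 K.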
# [4] = biological target: T1, c-Jun; test: Isothermal titration calorimetry; type: binding; details: for ΔH / ΔGbind (ITC) / TΔS (ΔH − ΔG): ITC, 20 °C; for ΔH: pH 7, one-site model; for ΔGbind (ITC): calculated by Equation 4; for TΔS (ΔH − ΔG): calculated from ΔH and ΔGbind
# How it was run: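 VP-ITC at 20 °C in 10 mM potassium phosphate, 100 mM KF, pH 7. Syringe peptide at 175–250 μM was injected 25 × 5 μl into cell peptide at 10–40 μM; syringe and cell partners were also swapped. Each run was done at least twice. Isotherms fitted to a 1:1 one-site model for Kd and ΔH. ΔG calculated at 293.15 K; TΔS from ΔH and ΔG.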
# [5] = biological target: T1, c-Jun; test: CD dimer exchange experiment; type: binding; details: CD spectra, total peptide 150 μM
# How it was run: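 Equilibrium mixing followed by CD in 10 mM potassium phosphate, 100 mM KF, pH 7. Spectra recorded for the c-Fos homodimer and for the test peptide–c-Jun heterodimer, each at 150 μM total peptide. Equal volumes of the two solutions were then mixed, keeping the final total peptide at 150 μM, and the spectrum was re-recorded.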
# [6] = CD spectra of peptides in isolation; type: physicochemical; details: for helicity in isolation: peptide in isolation, from θ222, 20 °C
# How it was run: as §1
# [7] = Thermal melts followed by CD at 222 nm, homodimers; type: physicochemical; details: homodimer; CD 222 nm, 150 μM total peptide, pH 7
# How it was run: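 CD thermal denaturation at 222 nm, 150 μM total peptide, 10 mM potassium phosphate, 100 mM KF, pH 7. Started at −8 °C and stepped in 1 °C increments with a 30 s hold, signal averaged over 4 s per point. Tm obtained by least-squares fit to a two-state model (modified Gibbs-Helmholtz).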
# [8] = biological target: c-Jun (37-residue leucine zipper peptide); test: ITC
# [9] = biological target: c-Jun (37-residue leucine zipper peptide); test: CD thermal denaturation
# [10] = homodimer; cited from earlier work
θ222/θ208 (20 °C) [3],Fraction helical (fH) [3] [%],ΔH [4] [kcal/mol],ΔGbind (ITC) [4] [kcal/mol],TΔS (ΔH − ΔG) [4] [kcal/mol],Ka [8] [M⁻¹],Kd [9] [nM],Molecule,affinity for c-Jun by E. coli growth rate [2],also measured
0.75,3.6,-0.8 ± 0.4,-6.1 ± 0.4,5.3 ± 0.5,–,–,ASTDTLQAETDQLEDEKYALQTEIANLLKEKEKLGAP [c-Fos],lower affinity interaction,Tm [1]: 16 °C
0.99,60.4,-14.1 ± 0.2,-8.8 ± 0.1,-5.3 ± 0.2,–,–,ASLDELQREIEQLEELNYALQKEIEDLQKQGAP [4hFosW],much improved affinity over c-Fos,"specificity for c-Jun in the presence of c-Fos [5]: specific for c-Jun in the presence of c-Fos; magnitude of the CD peak at 222 nm ([3]; heterodimeric complex with c-Jun, 20 °C): approximately −112 millidegrees; gain in helicity of complex with c-Jun over c-Jun-FosW ([3]; measured helicity by CD): ~25%; gain in helicity in isolation relative to FosW [6]: ~7%; magnitude of the CD peak at 222 nm ([6]; homodimeric complex, 20 °C): approximately −87 millidegrees; ratio θ222/θ208 ([6]; peptide in isolation (homodimeric)): ~1.0; helicity in isolation [6]: 50.6%; loss of stability of complex with c-Jun relative to c-Jun-FosW ([4]; ITC free energy of binding): around 1 kcal/mol; Tm [7]: 36 °C"
–,–,–,–,–,38000,26600,c-Fos (37-residue leucine zipper peptide),–,–
–,–,–,–,–,–,–,ASIARLEEKVKTLKAQNYELASTANMLREQVAQLGAP [c-Jun],–,Tm [10]: 24 °C
1.0,35.8,-10.6 ± 0.2,-9.9 ± 0.1,-0.7 ± 0.2,–,–,ASLDELQAEIEQLEERNYALRKEIEDLQKQLEKLGAP [FosW],much improved affinity over c-Fos,helicity in isolation [6]: 43.7%
–,–,–,–,–,2.1e+06,487,Ac-ASLDELQREIEQLEELNYALQKEIEDLQKQGAP-NH2 [4hFosW],–,dH [8]: -14.1 kcal/mol; stoichiometry N [8]: 1.05; Tm [9]: 49 °C
–,–,–,–,–,2.2e+07,45,Ac-ASLDELQAEIEQLEERNYALRKEIEDLQKQLEKLGAP-NH2 [FosW],–,dH [8]: -10.6 kcal/mol; stoichiometry N [8]: 0.65; Tm [9]: 63 °C
